Test results: BindingDB's records for doi:10.1021/jm991078x (Insituto De Qu?mica M?dica (Csic), 1999)

What was measured:
[1] = molecular target: T1, Cholecystokinin receptor type A (Rattus norvegicus, UniProt P30551); assay: Binding affinity by competitive inhibition of the radioligand [3H]pCCK-8 at Cholecystokinin type A receptor from rat pancreas
T1 sequence (P30551 whole entry): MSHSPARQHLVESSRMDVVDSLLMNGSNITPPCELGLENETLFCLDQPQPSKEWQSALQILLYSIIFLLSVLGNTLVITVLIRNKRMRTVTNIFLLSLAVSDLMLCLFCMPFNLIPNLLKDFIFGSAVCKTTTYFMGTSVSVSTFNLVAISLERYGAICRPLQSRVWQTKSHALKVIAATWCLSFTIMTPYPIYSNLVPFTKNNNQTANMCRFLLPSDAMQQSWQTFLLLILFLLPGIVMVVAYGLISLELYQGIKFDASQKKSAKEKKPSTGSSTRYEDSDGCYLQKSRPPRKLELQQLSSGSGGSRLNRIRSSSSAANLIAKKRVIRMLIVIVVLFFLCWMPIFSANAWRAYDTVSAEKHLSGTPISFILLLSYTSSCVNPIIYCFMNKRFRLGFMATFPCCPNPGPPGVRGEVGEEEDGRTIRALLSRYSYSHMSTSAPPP
Summary of the method: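 Rat pancreas homogenized in Pipes HCl pH 6.5 with 30 mM MgCl2, centrifuged twice at 50000g, 4 °C. Membranes (0.2 mg protein/tube) incubated with 0.5 nM [3H]pCCK-8 plus bacitracin and soybean trypsin inhibitor (0.2 mg/mL each) for 120 min at 25 °C. […]. Seven concentrations in triplicate, at least three experiments.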

[2] = molecular target: T2, Gastrin/cholecystokinin type B receptor (Rattus norvegicus, UniProt P30553); assay: Binding affinity by competitive inhibition of the radioligand [3H]pCCK-8 at Cholecystokinin type B receptor from rat cerebral cortex membrane
T2 sequence (P30553 whole entry): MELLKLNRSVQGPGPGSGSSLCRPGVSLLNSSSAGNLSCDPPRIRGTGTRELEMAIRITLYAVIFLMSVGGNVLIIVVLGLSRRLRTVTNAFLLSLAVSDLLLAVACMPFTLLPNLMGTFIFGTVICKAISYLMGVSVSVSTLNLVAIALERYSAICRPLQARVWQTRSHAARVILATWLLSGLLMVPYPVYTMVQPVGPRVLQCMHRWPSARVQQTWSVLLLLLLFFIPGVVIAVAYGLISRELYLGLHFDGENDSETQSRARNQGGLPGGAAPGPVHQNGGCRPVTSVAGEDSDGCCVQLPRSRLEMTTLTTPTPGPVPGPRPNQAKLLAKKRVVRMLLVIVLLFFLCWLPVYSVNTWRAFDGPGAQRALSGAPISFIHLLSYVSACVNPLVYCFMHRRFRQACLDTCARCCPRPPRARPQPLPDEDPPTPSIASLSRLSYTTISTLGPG

Row | SMILES | IC50 [1] [nM] | IC50 [2] [µM]
1 | O=C(Cc1c[nH]c2ccccc12)N[C@H]1CCCN2C(=O)N(Cc3ccccc3)C(=O)C[C@@H]12 [N-((4aS,5S)-2-Benzyl-1,3-dioxo-octahydro-pyrido[1,2-c]pyrimidin-5-yl)-2-(1H-indol-3-yl)-acetamide; compound with 1H-indole-3-carboxylic acid ((4aR,5R)-2-benzyl-1,3-dioxo-octahydro-pyrido[1,2-c]pyrimidin-5-yl)-amide] | > 1000 | > 10
2 | O=C(N[C@H]1CCCN2C(=O)N(Cc3ccccc3)C(=O)C[C@H]12)c1cc2ccccc2[nH]1 | > 1000 | > 10
